{"source": "ChEMBL document CHEMBL1151952", "about": "“Biologically active cannabinoids from high-potency Cannabis sativa” (J Nat Prod, 2009)", "key": {"Leishmania donovani": {"test_system": "Leishmania donovani", "assay": "Antileishmanial activity against Leishmania donovani", "format": "functional, organism-based", "how_it_was_run": "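Leishmania donovani assay; IC50 and IC90 are the test concentrations that kill 50% and 90% of cells, relative to solvent controls.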"}, "Candida albicans": {"test_system": "Candida albicans", "assay": "Antifungal activity against Candida albicans ATCC 90028 after 18 to 24 hrs by alamar blue assay", "format": "functional, organism-based"}, "[1]": {"test_system": "Mycobacterium intracellulare", "assay": "Antibacterial activity against Mycobacterium intracellular ATCC 23068 after 68 to 72 hrs by alamar blue assay", "format": "functional, organism-based"}, "Vero": {"test_system": "Vero", "assay": "Cytotoxicity against african green monkey Vero cells up to 10 ug/mL by neutral red method", "format": "cell-based", "conditions": "chlorocebus sabaeus; call rule not given here"}, "Escherichia coli": {"test_system": "Escherichia coli", "assay": "Antibacterial activity against Escherichia coli ATCC 35218 after 18 to 24 hrs by alamar blue assay", "format": "functional, organism-based"}, "Pichia kudriavzevii": {"test_system": "Pichia kudriavzevii", "assay": "Antifungal activity against Candida krusei ATCC 6258 by alamar blue assay", "format": "functional, organism-based"}, "Staphylococcus aureus [2]": {"test_system": "Staphylococcus aureus", "assay": "Antibacterial activity against Staphylococcus aureus ATCC 29213 by alamar blue assay", "format": "functional, organism-based"}, "Plasmodium falciparum [3]": {"test_system": "Plasmodium falciparum", "assay": "Antiplasmodial activity against Plasmodium falciparum W2", "format": "functional, organism-based"}, "Plasmodium falciparum [4]": {"test_system": "Plasmodium falciparum", "assay": "Antiplasmodial activity against Plasmodium falciparum D6", "format": "functional, organism-based"}, "Staphylococcus aureus [5]": {"test_system": "Staphylococcus aureus", "assay": "Antibacterial activity against methicillin-resistant Staphylococcus aureus ATCC 33591 after 18 to 24 hrs by alamar blue assay", "format": "functional, organism-based"}, "[6]": {"conditions": "Candida albicans, ATCC 90028, read-out: IC50"}, "[7]": {"conditions": "Mycobacterium intracellulare, ATCC 23068, read-out: IC50"}, "[8]": {"conditions": "Staphylococcus aureus, ATCC 29213, read-out: IC50"}, "[9]": {"conditions": "Plasmodium falciparum, W2, read-out: IC50"}, "[10]": {"conditions": "Plasmodium falciparum, D6, read-out: IC50"}}, "data": [{"compound": "N=C(N)c1ccc(OCCCCCOc2ccc(C(=N)N)cc2)cc1", "note": "[PENTAMIDINE]", "values": [{"measurement": "IC50", "setting": "Leishmania donovani", "value": 3.8, "unit": "µM"}, {"measurement": "IC90", "setting": "Leishmania donovani", "value": 19.1, "unit": "µM"}]}, {"compound": "CCCCCc1cc(O)c2c(c1)OC(C)(C)c1cc(O)c(C)cc1-2", "values": [{"measurement": "IC50", "setting": "Candida albicans; [6]", "value": 4.6, "unit": "µM"}, {"measurement": "IC50", "setting": "[1]; [7]", "value": 30.6, "unit": "µM"}, {"measurement": "Activity", "setting": "Vero", "value": "Non-toxic"}, {"measurement": "IC50", "setting": "Escherichia coli", "value": "Not Active"}]}, {"compound": "C[C@@H]1[C@H](O)[C@@H](C)/C=C/C=C/C=C/C=C/C=C/C=C/C=C/[C@H](O[C@@H]2O[C@H](C)[C@@H](O)[C@H](N)[C@@H]2O)C[C@@H]2O[C@](O)(C[C@@H](O)C[C@@H](O)[C@H](O)CC[C@@H](O)C[C@@H](O)CC(=O)O[C@H]1C)C[C@H](O)[C@H]2C(=O)O", "note": "[AMPHOTERICIN B]", "values": [{"measurement": "IC50", "setting": "Pichia kudriavzevii", "value": 0.7, "unit": "µM"}]}, {"compound": "CCCCCc1cc2c(c(O)c1C(=O)O)-c1cc(C)c(O)cc1C(C)(C)O2", "note": "[8-HYDROXYCANNABINOLIC ACID A]", "values": [{"measurement": "IC50", "setting": "Pichia kudriavzevii", "value": 54, "unit": "µM"}, {"measurement": "IC50", "setting": "Candida albicans", "value": "Not Active"}, {"measurement": "IC50", "setting": "[1]", "value": "Not Active"}, {"measurement": "IC50", "setting": "Staphylococcus aureus [2]; [8]", "value": 3.5, "unit": "µM"}, {"measurement": "Activity", "setting": "Vero", "value": "Non-toxic"}, {"measurement": "IC50", "setting": "Escherichia coli; Escherichia coli, ATCC 35218, read-out: IC50", "value": 54, "unit": "µM"}]}, {"compound": "C=C(C)C(O)CCC1(C)C=Cc2c(O)cc(CCCCC)cc2O1", "note": "(racemic)", "values": [{"measurement": "IC50", "setting": "Plasmodium falciparum [3]", "value": "Not Active"}, {"measurement": "IC50", "setting": "Pichia kudriavzevii", "value": 60.5, "unit": "µM"}, {"measurement": "IC50", "setting": "Candida albicans; [6]", "value": 60.5, "unit": "µM"}, {"measurement": "IC50", "setting": "Plasmodium falciparum [4]", "value": "Not Active"}, {"measurement": "IC50", "setting": "[1]", "value": "Not Active"}, {"measurement": "IC90", "setting": "Leishmania donovani", "value": 96.8, "unit": "µM"}, {"measurement": "IC50", "setting": "Staphylococcus aureus [2]; [8]", "value": 29.6, "unit": "µM"}, {"measurement": "Activity", "setting": "Vero", "value": "Non-toxic"}, {"measurement": "IC50", "setting": "Escherichia coli", "value": "Not Active"}, {"measurement": "IC50", "setting": "Staphylococcus aureus [5]", "value": 24.4, "unit": "µM"}]}, {"compound": "CCCCCc1c(C/C=C(\\C)CCC=C(C)C)c(O)cc(O)c1OC(C)=O", "values": [{"measurement": "IC50", "setting": "Plasmodium falciparum [3]", "value": "Not Active"}, {"measurement": "IC50", "setting": "Pichia kudriavzevii", "value": 53.4, "unit": "µM"}, {"measurement": "IC50", "setting": "Candida albicans", "value": "Not Active"}, {"measurement": "IC50", "setting": "Plasmodium falciparum [4]", "value": "Not Active"}, {"measurement": "IC50", "setting": "[1]", "value": "Not Active"}, {"measurement": "IC50", "setting": "Leishmania donovani", "value": 42.7, "unit": "µM"}, {"measurement": "IC90", "setting": "Leishmania donovani", "value": 85.4, "unit": "µM"}, {"measurement": "IC50", "setting": "Staphylococcus aureus [2]; [8]", "value": 12.2, "unit": "µM"}, {"measurement": "Activity", "setting": "Vero", "value": "Non-toxic"}, {"measurement": "IC50", "setting": "Escherichia coli", "value": "Not Active"}, {"measurement": "IC50", "setting": "Staphylococcus aureus [5]", "value": 6.7, "unit": "µM"}]}, {"compound": "CCCCCc1cc(O)c(C/C=C(\\C)CCC=C(C)C)c(OC(C)=O)c1O", "values": [{"measurement": "IC50", "setting": "Plasmodium falciparum [3]; [9]", "value": 6.7, "unit": "µM"}, {"measurement": "IC50", "setting": "Candida albicans", "value": "Not Active"}, {"measurement": "IC50", "setting": "Plasmodium falciparum [4]; [10]", "value": 7.2, "unit": "µM"}, {"measurement": "IC50", "setting": "[1]", "value": "Not Active"}, {"measurement": "IC50", "setting": "Leishmania donovani", "value": 10.7, "unit": "µM"}, {"measurement": "IC90", "setting": "Leishmania donovani", "value": 18.7, "unit": "µM"}, {"measurement": "IC50", "setting": "Staphylococcus aureus [2]", "value": "Not Active"}, {"measurement": "Activity", "setting": "Vero", "value": "Non-toxic"}, {"measurement": "IC50", "setting": "Escherichia coli", "value": "Not Active"}, {"measurement": "IC50", "setting": "Staphylococcus aureus [5]", "value": 53.4, "unit": "µM"}]}, {"compound": "O=C(O)c1cn(C2CC2)c2cc(N3CCNCC3)c(F)cc2c1=O", "note": "[CIPROFLOXACIN]", "values": [{"measurement": "IC50", "setting": "[1]; [7]", "value": 1.5, "unit": "µM"}]}, {"compound": "CCCCCc1cc(O)c2c(c1OC(C)=O)OC(C)(CCC=C(C)C)C=C2", "note": "(racemic)", "values": [{"measurement": "IC50", "setting": "Plasmodium falciparum [3]; [9]", "value": 4, "unit": "µM"}, {"measurement": "IC50", "setting": "Plasmodium falciparum [4]; [10]", "value": 7.2, "unit": "µM"}, {"measurement": "IC50", "setting": "Leishmania donovani", "value": 40.3, "unit": "µM"}, {"measurement": "IC90", "setting": "Leishmania donovani", "value": 91.3, "unit": "µM"}, {"measurement": "Activity", "setting": "Vero", "value": "Non-toxic"}]}]}
